S1P3 ag: human S1P3 receptor agonists, primary screen, cell-based, primary and confirmation, NFAT-BLA reporter | Sphingosine 1-phosphate receptor 3 (Homo sapiens), Q99500 | S1P3 NFAT-BLA reporter cells, agonism, FRET ratio; relative to 1 µM S1P, basal subtracted | activation, % at 4.5 µM | 60,000 tested, 0.1% active | AID 373, 2006;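 active = activation above the screen-wide mean plus 3 SD, cut at about 4.5% in these data, passing the limit was not always enough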
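Material: Human S1P3 NFAT-BLA reporter CHO cells | Incubation: Overnight plating, 4 h compound 37 °C, 2 h substrate RT | Signal: FRET β-lactamase substrate fluorescence, excitation 405 nm, 460/535 nm emission ratio, background-subtracted | Compound: 4.5 µM final, single dose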
5HT1E antag: 5-HT1E receptor antagonists, primary screen, cell-based, HTS. 65,000 tested, 0.99% active. 5-hydroxytryptamine receptor 1E (Homo sapiens), P28566. inhibition, % at 6 µM. CHO 5-HT1E Ga15 NFAT-bla reporter, FRET, antagonist;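 active = inhibition above a set limit, the mean inhibition across every tested compound plus 3 SD, cut at about 29% in these data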;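 also: signal is the 460 over 535 nm emission ratio of beta-lactamase substrate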
S1P1 ag-PAM: S1P1 agonists and agonism potentiators, primary screen, cell-based, primary and confirmation screens, CRE-bla reporter; Sphingosine 1-phosphate receptor 1 (Homo sapiens), P21453; 56,000 tested, 0.57% active; activation, % at 9.5 µM; S1P1 CRE-bla cells, forskolin, beta-lactamase FRET, potentiator mode; S1P1 agonist co-added at EC20, 2 nM; 100% = saturating reference agonist, 0% = basal;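 active = activation above a cutoff set at the mean activation of all tested compounds plus 3 SD, cut at about 54% in these data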;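 also: forskolin at 4 µM as EC80 and the EC20 agonist is SEW2871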
Target sequence (P21453 whole entry, looked up): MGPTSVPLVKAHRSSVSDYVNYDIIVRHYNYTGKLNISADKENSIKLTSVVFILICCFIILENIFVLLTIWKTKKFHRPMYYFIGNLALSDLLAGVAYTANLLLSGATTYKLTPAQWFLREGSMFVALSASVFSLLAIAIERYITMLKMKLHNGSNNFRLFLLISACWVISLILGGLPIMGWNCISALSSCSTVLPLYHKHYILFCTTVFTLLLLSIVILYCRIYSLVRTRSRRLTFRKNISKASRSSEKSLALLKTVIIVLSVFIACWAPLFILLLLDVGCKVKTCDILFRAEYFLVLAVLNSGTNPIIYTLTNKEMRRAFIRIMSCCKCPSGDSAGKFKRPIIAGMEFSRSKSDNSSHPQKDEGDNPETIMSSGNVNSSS
HTR1A agonist: human 5-HT1a receptor agonists, primary screen, cell-based, CHO, Ga15 NFAT-bla reporter. 65,000 tested, 0.56% active. 5-hydroxytryptamine receptor 1A (Homo sapiens), P08908. CHO 5-HT1a Ga15 NFAT-bla reporter, FRET ratio; 0% basal, 100% maximal reference agonist. activation, % at 10 µM;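 active = activation above the screen-wide mean activation plus 3 SD, cut at about 19% in these data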
5HT1a antag: human 5-HT1a receptor antagonists, primary screen, cell-based, CHO, Ga15 NFAT-bla reporter; CHO 5-HT1a Ga15 NFAT-bla reporter, antagonist mode; inhibition, % at 10 µM; 62,000 tested, 0.68% active;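 active = inhibition above the mean of all tested compounds plus 3 SD, cut at about 43% in these data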;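 also: receptor stimulated by 5-CT agonist at 100 nM near EC80; beta-lactamase reporter measured by ratiometric fluorescence of a cleavable substrate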
5HT1E ag: 5-HT1E receptor agonists, primary screen, cell-based, HTS | 5-hydroxytryptamine receptor 1E (Homo sapiens), P28566 | CHO 5-HT1E Ga15 NFAT-bla reporter, FRET; 0% DMSO wells, 100% control agonist wells | activation, % at 6 µM | 65,000 tested, 0.69% active;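 active = activation above a set limit, the screen-wide mean activation plus 3 SD, cut at about 8.5% in these data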
Of the large screens only hits and unclear results are named; the others gave an inactive call. Sampled rows, rich in hits. Any-hit rate of the full collection: about 2.9%.

S=c1nc(C2CCCCC2)[nH][nH]1	none
COc1cccc(NC(=O)N2CCC(N3CCCCC3)CC2)c1	none
COc1ccc(-c2c3c(=O)n(C)c(=O)n(C)c3cn2C2CCCCC2)cc1	none
COc1ccc(-c2noc(-c3cc(C)cc(C)c3)n2)cc1OC	S1P1 ag-PAM 106
O=S(=O)(c1ccc(NC2CCCCC2)cc1)N1CCOCC1	none
CCN1C(=O)c2cccc3c(NC(=O)c4ccc(S(=O)(=O)N(C)C)cc4)ccc1c23	HTR1A agonist 88.0 (no result: S1P1 ag-PAM)
COc1cccc(N2CCN(Cc3coc4c(Cl)cc(Cl)cc4c3=O)CC2)c1	5HT1E ag 32
COCCNC(=O)CSc1nc2ccccc2c(=O)n1CCCC(=O)NCc1ccccc1	HTR1A agonist 26.4 (no result: S1P3 ag, S1P1 ag-PAM)
O=c1c2ccccc2nc(-c2ccco2)n1Cc1ccccc1	none (no result: S1P3 ag, S1P1 ag-PAM)
COC(C)(C)[C@]12CC(O)(c3ccccc3)ON1[C@H]1CCCCC1N2O (stereo partly drawn)	none
CC1Cc2ccccc2N1c1ncnc2nc[nH]c12 (stereo not drawn)	S1P1 ag-PAM 93
O=C1C2CC=CCC2C(=O)N1c1ccc(Cc2ccncc2)cc1 (stereo not drawn)	none
Nc1nonc1-c1nc2ccccc2n1Cc1ccc(F)cc1Cl	5HT1a antag 63
OCCNc1nc(N2CCN(Cc3ccccc3)CC2)nc2ccccc12	none
Clc1ccc(OCc2nnc(SCc3nc4ccccc4[nH]3)n2Cc2ccco2)cc1	S1P1 ag-PAM 61
CCCOC(=O)CSc1nc(N)c(C#N)c(CC)c1C#N	none
COc1ccc(Cn2nnnc2C(c2ccc(N(C)C)cc2)N2CCC(C)CC2)cc1 (stereo not drawn)	5HT1a antag 44
Cc1ccc(C)c(NC(=O)CSc2nc3c(c(=O)n2C)SC(C)C3)c1 (stereo not drawn)	none
Cc1cc(NC(=O)C2CCC2)n(-c2ccccn2)n1	5HT1E antag 36.1 (no result: S1P3 ag, S1P1 ag-PAM)
Cn1c(Cl)nc2ccccc21	none
CCCOc1ccc(N2C(=O)CC(N3CCN(c4nc5ccccc5s4)CC3)C2=O)cc1 (stereo not drawn)	none
CC(C)Cn1c(N)c(C(=O)CSc2ccc3c(c2)OCCO3)c(=O)n(C)c1=O	S1P1 ag-PAM 104
Cc1cc(=O)[nH]c(Nc2ccc(C(=O)OC(C)C)cc2)n1	none
COC(=O)c1cc2ccsc2n1CC(=O)Nc1ccc(N(C)C)cc1	none
Nc1ccc(CN2CCN(c3ccc4ccccc4n3)CC2)cc1	5HT1E ag 14
OCCOCCn1c(-c2ccccc2)nc(=S)c2c1CCCC2	none
O=C(NC1CCCCC1)C(c1cccs1)N(CC1CCCO1)C(=O)c1csnn1 (stereo not drawn)	none
COc1ccc(C2C=C(c3ccccc3)Nc3nc(CCCO)nn32)cc1 (stereo not drawn)	none
O=C(c1cc(-c2ccco2)on1)N1CCN(C(c2ccccc2)c2ccccc2)CC1	S1P1 ag-PAM 59.8, 5HT1a antag 42.6
CCn1c(SCC(=O)NC(=O)Nc2ccc3c(c2)OCCO3)nnc1-c1cccs1	none
Cc1ccc2nc3c(cc(C#N)c(=O)n3-c3nccs3)c(=O)n2c1	S1P3 ag 12, HTR1A agonist 59, 5HT1E ag 13
COc1ccc2c(c1)CCc1c(C(=O)Nc3ccc(OC)c(OC)c3)noc1-2	S1P1 ag-PAM 104.3
CCCOc1ccccc1Cn1c(=O)oc2ccc(C)cc21	5HT1a antag 44 (no result: S1P3 ag, S1P1 ag-PAM)
CCOC(=O)c1oc2cc(O)c(CC)cc2c(=O)c1-c1ccc2c(c1)OCCO2	none
CC(C)OC(=O)c1c2nc3ccccc3nc2n2c1[nH]c(=O)c1ccccc12	none (no result: 5HT1a antag)
CC1CCN(C(c2ccc(N(C)C)cc2)c2nnnn2Cc2ccccc2)CC1 (stereo not drawn)	none
Cc1ccc2cc3cc(C(=O)NCCC(C)C)oc3nc2c1	none
Cc1nc(N2CCN(c3ccccc3)CC2)c2c3c(sc2n1)CCC3	none
O=C(NCc1ccccc1)NC1(C(=O)N2CCN(c3ncccn3)CC2)CCCCC1	none
Cc1cccc(-c2cc3nc4c(c(N5CCOCC5)n3n2)CCCC4)c1	5HT1E antag 40
O=C(CCCN1C(=O)c2cccnc2C1=O)N1CC(=O)N(CCc2ccccc2)C(=O)C1	none
CCOC(=O)CC(=O)CSc1ccc2nnc(-c3cccc(F)c3)n2n1	none
CCOC(=O)c1c(-c2ccc(C)o2)csc1NC(=O)COC(=O)c1cccs1	5HT1a antag 50
CCN1CCN(c2nc3c(c(=O)[nH]c(=O)n3C)n2CCCSc2ncccn2)CC1	HTR1A agonist 61.6
N#CCCN(C(=O)CN1C(=O)NC2(CCCC2)C1=O)c1ccccc1F	HTR1A agonist 82 (no result: S1P3 ag, S1P1 ag-PAM)
Cc1noc(C)c1CSc1nnc2n(-c3ccccc3)c(=O)c3ccccc3n12	none
Cc1ccccc1N1CCN(Cc2cccc(C(=O)O)c2)CC1	5HT1E ag 22
CC(=O)N1CCCc2cc(S(=O)(=O)NC(C(=O)NC(C)c3ccccc3)C(C)C)ccc21 (stereo not drawn)	none
COc1cccc(N(CC(=O)N2CCN(C)CC2)S(=O)(=O)c2ccc(C)cc2)c1	none
Cc1cccc(N2CCN(C(=O)c3cc4c(=O)n(C)c5ccccc5c4n3C)CC2C)c1 (stereo not drawn)	none
COc1ccc(Nc2nc(N)nc(CSc3n[nH]c(-c4ccccc4)n3)n2)cc1	5HT1E antag 42
Cc1cccc(-c2cc3nc4c(c(N5CCCC(O)C5)n3n2)CCC4)c1 (stereo not drawn)	5HT1E antag 50
Cc1ccc(-c2nnc3n2N=C(c2ccccc2)CS3)cc1	5HT1E antag 45
Nc1nc(C2CC2)c(Sc2sc(N)nc2C2CC2)s1	none
CC(=O)Oc1ccc2c(c1)c(C(C)=O)c(C)n2C	none
COc1ccc(N2CCN(C(=O)CSc3ncccc3-c3nc4ccccc4[nH]3)CC2)cc1	none
COc1cccc(-c2cc(C(F)(F)F)nc(N3CCCCC3)n2)c1	HTR1A agonist 98.5 (no result: S1P3 ag, S1P1 ag-PAM)
Cc1cc(C(=O)N2CCN(C(c3ccccc3)c3ccccc3)CC2)on1	S1P1 ag-PAM 88
COc1ccc(C2=CC(c3ccc(Cl)cc3)n3cnnc3N2)cc1OC (stereo not drawn)	5HT1E antag 34.5 (no result: S1P3 ag, S1P1 ag-PAM)
C=CCN1C(=Nc2cccnc2)SCC1(O)c1ccc(C)cc1 (stereo not drawn)	S1P1 ag-PAM 77.1
COc1ccc(NC(=O)CSc2nccn2-c2ccccc2)c(OC)c1	5HT1E ag 22
CCCCN1CC(C(=O)NC2CCCCC2)CC1=O (stereo not drawn)	none
CCOC(=O)COc1cccc2c(=O)n(CC(=O)NCc3ccc4c(c3)OCO4)ccc12	5HT1E antag 47
Cn1nc(CC(=O)N2CCN(c3ccccc3)CC2)c2ccccc2c1=O	none

From PubChem
